From the EternaBench riboswitch data

Test system: MS2 coat protein
Experiment: apparent Kd, MS2 coat protein; higher = weaker binding; RNA-MaP array; FMN 200 µM where present
Outline: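 Stalled E. coli RNA polymerase transcribed each design on Illumina sequencing-chip clusters. The clusters were titrated with SNAP-549-labelled MS2 coat protein, starting at 0.7 or 1.5 nM and doubling up to 3 µM, first without ligand and then with constant ligand, in 100 mM Tris-HCl pH 7.5, 80 mM KCl, 4 mM MgCl2, BSA, DTT, yeast tRNA and Tween-20. Green signal was normalised to red-channel RNA signal and to the control-cluster median Fmax. The apparent Kd is the median of filtered binding-curve fits made for each cluster.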

[1] = designed as: OFF switch for flavin mononucleotide, no ligand
[2] = ligand present: flavin mononucleotide, designed as: OFF switch for flavin mononucleotide
[3] = designed as: ON switch for flavin mononucleotide, no ligand
[4] = ligand present: flavin mononucleotide, designed as: ON switch for flavin mononucleotide

Row | Sequence | apparent Kd [1] | apparent Kd [2] | apparent Kd [3] | apparent Kd [4]
1 | ACCAAUGCAGGAUAUACAUGAGGAUCACCCAUGUAUAACCUACAUAGAUGAUCAUCAUGUAGAAGGGCAUUGGA | 12.5 nM | 10.1 nM |  | 
2 | GUACUGAGGCUUUGCUUUAGUCGUACAUGAGGAUCACCCAUGUAGGAUAUGGUAGGCUUUGCUUACCAGAAGGACAGAGUGAUC | 168 nM | 85.7 nM |  | 
3 | GCUAUCGAUGUAGGAUAUGCUAGGGAAACCCUGGCAGAAGGACAUGAGGAUCACCCAUGUCAAUGAGUGAAGAGAAGAGAUGGC | 43.3 nM | 127 nM |  | 
4 | AAGUCGACGGUGAGGAUAUCGGUUGAACGACAGAUCGAGAAGGCACAUGAGGAUCACCCAUGUGGGUAACGUCG | 19.3 nM | 31.8 nM |  | 
5 | AUCAGCUCGUCAGGAUAUACGACACUGCGUCAGCAGUGUGGUAAGAUCACAUGAGGAUCACCCAUGUAGAAGGGACGAGCUGAU | 6.87 nM | 28.1 nM |  | 
6 | AUACGAAAGAUAGGAUAUACUGAGGUUGAAUGGGUAGAAGGAUCGAUAGUGGAGAAGACAUGAGGAUCACCCAUGUUGUGGAUU |  |  | 681 nM | 217 nM
7 | AUAUAGGCCCAGAAGGUGCCAGCGAGAGCUGCACAUGAGGAUCACCCAUGUUGUCGGUGACGACGCAAGGAUAUGGGCCUAUAU |  |  | 24.8 nM | 7.13 nM
8 | UGCUACGUUUCGUAGCAGCUAGGUGAGGAUAUUCAAUUUUUCACAUGAGGAUCACCCAUGUAUGUGAAGAAGGCGCCUAGAAAA |  |  | 10.2 nM | 4.56 nM
9 | UAUUAACACGAAGGAUAUGCUUACAUGAGGAUCACCCAUGUAUGUAUAUUGAUCCAGAUUUUUGAGCAGAAGGUCGUGAGUAAA | 35.3 nM | 141 nM |  | 
10 | CUUAAACAUGAGGAUCACCCAUGUCAGGAUAUGAUACUAUGUACUUCGGUACAUAGUAUCAGAAGGGAUAUGAA | 49 nM | 64.8 nM |  | 
11 | UGUUUGGGAGGAUAUCCAAUAUAUGACAUGAGGAUCACCCAUGUUUCCACUCGUACCUCCGGAGAAGGCCCUGCGU | 24.7 nM | 22 nM |  | 
12 | CCUCUAACCUAGGAUAUAGGUAGACCUAGUCGCCUAGAAGGAGGUACAUGAGGAUCACCCAUGUAUAUUGGGCU | 277 nM | 127 nM |  | 
13 | GAGCUGUGAGGAUAUAAACCUGUGGGCUCAACCUAGCGGGUUUAGAAGGCACAUGAGGAUCACCCAUGUCCCAA | 26 nM | 262 nM |  | 
14 | UGGUACAUGGGAGGAUAUGGGUUGAUAACAUGAGGAUCACCCAUGUUAAAUAUGCCUCUUGGCAACUAGAAGGCCCAUGUACCU |  |  | 512 nM | 41.8 nM
15 | CCGGAAAUACAGGAUAUAGGAGUCGAUAGACUCCUAGAAGGGUAUACAUGAGGAUCACCCAUGUUCCUUACCGG | 45.9 nM | 50.1 nM |  | 
16 | GUGUACGGAGGAUAUAUAUGGGCAGCAUACGCUGCAGCUUCACAUGAGGAUCACCCAUGUAGAAGGCUGUACAC | 25 nM | 200 nM |  | 
17 | GGAUAGGACAGAGGAUAUACGUGCUAGAGAUCCUAGCAAAAUUUCCUCACAUGAGGAUCACCCAUGUAGAAGGCUGUCCUAUCG | 15.5 nM | 417 nM |  | 
18 | UUAUAUAUAUAAGGAUAUGUAUAUCCAACAUGAGGAUCACCCAUGUUGAGGAUCACCCAUGUAAAGCAGAAGGUAUAUAUAAAU |  |  | 42.8 nM | 26.4 nM
19 | CCAUGGCAUGUAGGAUAUGUCUGACAAAGUCAGACAGAAGGACAUGAGGAUCACCCAUGUAGGAAAUAACCACAUAAGCCAUGG | 6.32 nM | 5.86 nM |  | 
20 | UGAAACUACGAGAAGGACAUGUGGUCCUUCAGUUACAUGAGGAUCACCCAUGUAGGAUAUCGUAGUUUCAGGAUCGUGAGAUCG | 34.7 nM | 10.4 nM |  | 
21 | AUGUCCUGAGGAUAUGGUCCAUUACACAUGAGGAUCACCCAUGUGGGUCUCGCCUGUAGGCCAGAAGGUAGGUCUU | 52.8 nM | 49.5 nM |  | 
22 | CACUGCAAUGUAGGAUAUCGACUGGAUAACAGUCGAGAAGGACAUGAGGAUCACCCAUGUACUUUGAGUGAAUAAUAAGCAGUG | 16.5 nM | 59.7 nM |  | 
23 | AUUGUGUGAGGAUAUUAGUAGUAGAUAAAUGGAGUUGUAACUGAGAAGGCACAUGAGGAUCACCCAUGUUCCUU | 18.7 nM | 24.6 nM |  | 
24 | GUCAGCUCGUGAGGAUAUAUAACACUGCUUCGGCAGUGUAUUAAGAUCACAUGAGGAUCACCCAUGUAGAAGGCACGAGCUGAU | 5.04 nM | 8.94 nM |  | 
25 | GUCAGCUCGUGAGGAUAUACAAGACUGCUUCGGCAGUGUAUUAAGAUCACAUGAGGAUCACCCAUGUAGAAGGCACGAGCUGAU | 8.12 nM | 79.6 nM |  | 
26 | GCGUAAUAGGUGUAGCUAGUCAUUCAAGAAGGGUGGAGAACAUGAGGAUCACCCAUGUAGUUUAUACAGGAUAUUGAUAUACGC |  |  | 552 nM | 138 nM
27 | CCCACAUGAGGAUAUCCAUCUGGAUCAGACUAGAUCCUGAUGGAGAAGGUACAUGAGGAUCACCCAUGUGUGGG | 301 nM | 222 nM |  | 
28 | GGGUACAUCGGAGGAUAUCAUGUAAUUACAUGAGGAUCACCCAUGUCGAUGGAGACAUCGGAGAUUGAGAAGGCCGAUGUACCG |  |  | 316 nM | 12.4 nM

Row | Sequence | apparent Kd [1] | apparent Kd [2] | apparent Kd [3] | apparent Kd [4]
29 | ACUGACAUGAGGAUCACCCAUGUCUUGAAUAGGUCAAAUUCACAGGAUAUGCGCUUUGACAGGGCGCAGAAGGGUGAUGCAAUG |  |  | 70.2 nM | 11.8 nM
30 | UUGGCGCGAUCCUGGGUCUCACAUGAGGAUCACCCAUGUAGAGAGGAUAUGCAUAGGGCCCAUUGGCAGAAGGCUCUACAUGAG | 101 nM | 47.3 nM |  | 
31 | GGACCACAUCAGGAUAUGACUAGCCUCGGCUAGUCAGAAGGGAUGACAUGAGGAUCACCCAUGUGAUCAGGUCC | 67.9 nM | 110 nM |  | 
32 | GGAAAACAUGAGGAUCACCCAUGUGAGGAUAUCGAUGUCCAAAAAAAAGUGCGGGACUCGAGAAGGCACUUGGU | 57.1 nM | 58.4 nM |  | 
33 | UUUUCUCGUGAGAAGGACAUGAGGAUCACCCAUGUAGGAUAUCGUGGGAGACAGGAAUUGAAUCUUCGGAUUCAAUUCCUGUCU |  |  | 104 nM | 8.82 nM
34 | AUCAUUCGUGUAGGAUAUGCGUGGCGAAGCUAUGCAGAAGGACAUGAGGAUCACCCAUGUCUUUCUGUCUGUGUACAGACAGGA | 22.2 nM | 94.8 nM |  | 
35 | UCAGGCUUCGAGAAGGACAUGAGGAUCACCCAUGUUAACAUGUAGCAGCCGUGAGGCUGCAUCAUGUAGGAUAUCGGAGUCUGC | 6.07 nM | 7.07 nM |  | 
36 | CUUUUGUGAGGAUAUCAUUAGUAAAAAAAUAAAAUUACUACUGAGAAGGCACAUGAGGAUCACCCAUGUUCCUC | 35.5 nM | 233 nM |  | 
37 | UGAGCCGGCACUGAGGAUAUUCAUAUUAAAACAUGAGGAUCACCCAUGUAGGCCAGAAGGCCUUGGGAGAAGGCAGGUCGGCUCA |  |  | 403 nM | 20.6 nM
38 | AUCCUGCGAGGAUAUACAUAGUGACGUCUGUUAGGUCUCAAACAUGAGGAUCACCCAUGUAGAAGGUGCGUCAC | 19.4 nM | 18.2 nM |  | 
39 | AGCUGUGGCCGAGGAUAUCUGAACUCAAUAACCGAAAUAUAAUCGGACAUGAGGAUCACCCAUGUAGAGAAGGCGGUCUCAGCA | 34 nM | 56.5 nM |  | 
40 | UUUUUGUCAGGAUAUGCGUAGUAGAACAAUAGUACUACUACGUAGAAGGGACAUGAGGAUCACCCAUGUUCCUC | 14.4 nM | 20.5 nM |  | 
41 | GCGACGAAAGUCGAACGAUGUAGCAGAAGGACAUGAGGAUCACCCAUGUCAGCUGUAACAGCCAUGUAGGAUAUGCUACAUCGC | 4.19 nM | 5.42 nM |  | 
42 | CUGAGCUGAGGAUAUACAUGAGGAUCACCCAUGUUAAGCAGCUAGCGUAAAAGCAGAUGUAGAAGGCAGUUCGG | 18.9 nM | 20.3 nM |  | 
43 | UGUAUGGACAGAGGAUAUACGGAUAGGAUCUACUAUCUUCUUCAAAUAACAUGAGGAUCACCCAUGUAGAAGGCUGUCCAUACU | 16.1 nM | 35.1 nM |  | 
44 | GUAGCUCCUGACAUGAGGAUCACCCAUGUUCAAUUAUUAAAUCAGGAUAUCGGCUAGAAACUAGCCGAGAAGGGAUAUGCUACU |  |  | 5.13 nM | 5.97 nM
45 | UUGAGGUCAGGAUAUGCAUGGCGGGACUUGCGUCGUGGCGUGCAGAAGGGACAUGAGGAUCACCCAUGUGGAGG | 176 nM | 233 nM |  | 
46 | GCAUGUGUAUAAGGAUAUGCAUCACUGAGAAAUUUAGUGAGGAAGAUCACAUGAGGAUCACCCAUGUAGAAGGUAUACACGUGC | 7.32 nM | 52.3 nM |  | 
47 | CGAUUAUUGAUCCAUUUUUACAACAUGAGGAUCACCCAUGUGCAGGAUAUCGUGAUUAUUAUCAACGAGAAGGGCAAAUUCACG | 49 nM | 137 nM |  | 
48 | GCAGACGUAGUGAGGAUAUGCUCUACCUCGGUAGAGCAGAAGGCACAUGAGGAUCACCCAUGUGAUUUUUCUGC | 40 nM | 573 nM |  | 
49 | AGUUGUUCAGGAUAUGGUGUGUUAUACAUGAGGAUCACCCAUGUGGGUCCUGGUUUGGCCUCAGAAGGGAAUGUUG | 636 nM | 518 nM |  | 
50 | AACAUUCUAUCUCAGGAUAUCAUGUCAAAGACAUGAGGAUCACCCAUGUACCAGGAAACUGGUUAUGAGAAGGGAGAUAGAAUGA |  |  | 1220 nM | 227 nM
51 | AAUAAACGCACAGGAUAUAGCAUCGACGUUGAGAACUUAAAGACGUCGAUGCUAGAAGGGUGAAAACAUGAGGAUCACCCAUGU |  |  | 87.6 nM | 18.7 nM
52 | GGAUCGAAAGUGAGGAUAUGCUGGUCCUUGGAUCAGCAGAAGGCACAUGAGGAUCACCCAUGUUUCCACGGUCC | 19.5 nM | 91 nM |  | 
53 | UCGAAACAUGAGGAUCACCCAUGUGCUCACGACAUAGGAUAUACUAGCUCGAAGAGCUGCGUAGAAGGGUGAAGUG |  |  | 45.9 nM | 26.8 nM
54 | CAUCGGAAGCAGAAGGCAUGAACGGACAUGAGGAUCACCCAUGUUGGAAACUCAUGCCCGAAAGAUGAGGAUAUGCGUCCGGGU | 72.8 nM | 17 nM |  | 
55 | CCAAGCUGUGUGAGGAUAUGCUGAACCUUGGUUCAGCAGAAGGCACAUGAGGAUCACCCAUGUGAAGAGCUUGG | 17.3 nM | 69.3 nM |  | 
